In paper PMC6298601 (Biochemical pharmacology, 2018):
Where “and” joins values, the source holds several entries; their conditions need not be identical. Equal entries are not always repeated. Entries after “also recorded” stand apart in the source; their conditions may differ. Where two headings read alike, the source gives them in different places.

Assays:
recombinant human MAO-A = target: T1, recombinant human MAO-A (Homo sapiens, UniProt P21397); experiment: Fluorometric kynuramine deamination assay, recombinant human MAO-A inhibition; type: biochemical
T1 sequence (P21397 1-527): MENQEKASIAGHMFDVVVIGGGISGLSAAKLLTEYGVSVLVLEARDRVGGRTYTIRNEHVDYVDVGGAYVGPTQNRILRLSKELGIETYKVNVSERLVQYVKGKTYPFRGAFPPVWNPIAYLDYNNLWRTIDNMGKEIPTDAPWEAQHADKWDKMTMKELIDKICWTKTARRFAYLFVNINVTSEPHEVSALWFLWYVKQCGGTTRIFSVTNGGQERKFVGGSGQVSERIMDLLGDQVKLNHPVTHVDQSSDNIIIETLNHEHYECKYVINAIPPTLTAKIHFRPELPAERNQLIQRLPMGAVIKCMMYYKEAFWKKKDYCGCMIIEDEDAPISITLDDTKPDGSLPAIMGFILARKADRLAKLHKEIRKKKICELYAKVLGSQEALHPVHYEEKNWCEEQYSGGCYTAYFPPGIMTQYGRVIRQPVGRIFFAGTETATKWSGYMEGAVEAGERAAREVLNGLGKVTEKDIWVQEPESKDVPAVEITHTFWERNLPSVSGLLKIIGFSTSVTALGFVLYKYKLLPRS

[1] = cited from earlier work
recombinant human MAO-B [2] = target: T2, recombinant human MAO-B (Homo sapiens, UniProt P27338); experiment: biochemical; type: biochemical
T2 sequence (P27338 1-520): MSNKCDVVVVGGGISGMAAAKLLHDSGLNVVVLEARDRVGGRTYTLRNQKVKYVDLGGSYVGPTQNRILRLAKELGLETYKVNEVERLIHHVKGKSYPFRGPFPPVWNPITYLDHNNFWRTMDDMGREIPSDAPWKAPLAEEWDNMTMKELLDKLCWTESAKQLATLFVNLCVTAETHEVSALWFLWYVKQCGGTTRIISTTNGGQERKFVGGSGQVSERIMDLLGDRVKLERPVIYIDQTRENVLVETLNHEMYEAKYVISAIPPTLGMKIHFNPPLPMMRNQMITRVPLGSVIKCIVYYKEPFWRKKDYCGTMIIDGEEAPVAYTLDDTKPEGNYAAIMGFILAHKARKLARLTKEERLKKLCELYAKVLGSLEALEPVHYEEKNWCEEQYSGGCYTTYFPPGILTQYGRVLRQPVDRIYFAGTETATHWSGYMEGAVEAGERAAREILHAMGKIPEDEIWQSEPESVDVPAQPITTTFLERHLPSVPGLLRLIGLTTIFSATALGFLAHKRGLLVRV

[3] = Solubility observation at the concentrations tested; conditions: at the concentrations tested in the MAO assays
recombinant human MAO-B [4] = target: T2, recombinant human MAO-B; type: biochemical
recombinant human MAO-B [5] = target: T2, recombinant human MAO-B; type: binding
recombinant human MAO-B [6] = target: T2, recombinant human MAO-B; type: biochemical; remark: listed apart in the source
[7] = test system: MAO activity in Neuroscreen-1 (NS-1) cells; experiment: MAO activity in lysates of treated Neuroscreen-1; type: cell-based, rat; conditions: deprenyl 1.0 μM, 12 hours
Method in brief: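 NS-1 cells (rat PC12 subclone) in suspension culture were treated for 12 hours with test compound (100 µM), a selective MAO-B inhibitor reference (1.0 µM) or ethanol, alongside untreated controls. Lysates were prepared from the cells. MAO activity in the lysates was measured by fluorometric kynuramine deamination, with kynuramine at 80 µM for MAO-A and 50 µM for MAO-B.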

[8] = read-out: MAO-B IC50 (μM) ± S.D., kynuramine 50 μM, test compounds 0.01 to 100 μM, mean ± S.D. of triplicate

Compound: CCCCC/C=C\C/C=C\C/C=C\C/C=C\CCCC(=O)OC(CO)CO [2-AG, 2-arachidonoylglycerol]
- IC50 (recombinant human MAO-A): > 100 µM
- critical micellar concentration (CMC) ([1]; ref 48): 4.2 ± 0.5 µM
- IC50 (recombinant human MAO-B [2]): 50.5 ± 0.515 µM
- solubility issues [3]: did not show any solubility issues

Compound: CCCCC/C=C\C/C=C\C/C=C\C/C=C\CCCC(=O)N[C@H](C)CO [(R)-(+)-Methanandamide]
- IC50 (recombinant human MAO-B [2]; [8]): 51.1 ± 1.3 µM
- solubility issues [3]: did not show any solubility issues

Compound: CCCCC/C=C\C/C=C\C/C=C\C/C=C\CCCC(=O)NCCO [Anandamide]
- IC50 (recombinant human MAO-A): > 100 µM
- IC50 (recombinant human MAO-B [2]): 40 ± 4.6 µM

Compound: CCCCC/C=C\C/C=C\C/C=C\C/C=C\CCCC(=O)NCC(=O)O [NA-glycine, N-arachidonyl-glycine]
- critical micellar concentration (CMC) ([1]; ref 48): > 100 µM

Compound: CCCCC/C=C\C/C=C\C/C=C\C/C=C\CCCCOC(CO)CO [Noladin ether]
- IC50 (recombinant human MAO-B [2]; [8]): 18.2 ± 1.45 µM
- solubility issues [3]: did not show any solubility issues

Compound: CCCCCCCC/C=C\CCCCCCCC(=O)NCCO [Oleylethanolamide]
- MAO-A IC50 (μM) ± S.D. (recombinant human MAO-A; kynuramine 80 μM, test compounds 0.01 to 100 μM, mean ± S.D. of triplicate): no activity
- MAO-B IC50 (μM) ± S.D. (recombinant human MAO-B [2]; kynuramine 50 μM, test compounds 0.01 to 100 μM, mean ± S.D. of triplicate): no activity
- IC50 (recombinant human MAO-B [2]; [8]): > 100 µM

Compound: CCCCC/C=C\C/C=C\C/C=C\C/C=C\CCCC(=O)OCCN [Virodhamine]
- MAO-B Type of Inhibition (recombinant human MAO-B [4]; Lineweaver-Burk analysis and dialysis): mixed mechanism/irreversible binding; also recorded: mixed enzyme inhibition mechanism
- Ki (recombinant human MAO-B [4]; read-out: MAO-B Ki (μM) ± S.D., kynuramine 1.90 to 500 μM, mean ± S.D. of triplicate): 0.258 ± 0.037 µM
- nature of binding with MAO-B (reversibility) (recombinant human MAO-B [5]; equilibrium dialysis overnight): irreversible
- enzyme activity recovered after overnight dialysis (recombinant human MAO-B [5]; virodhamine 10.0 μM, 20 min at 37 °C, dialysis 14-16 h at 4 °C): 2.644 ± 0.450%
- inhibition of catalytic activity before dialysis (recombinant human MAO-B [5]; virodhamine 10.0 μM, 20 min incubation): almost complete inhibition
- fold greater inhibition of MAO-B compared to MAO-A (recombinant human MAO-B [2]; ratio of IC50 MAO-A / MAO-B): ~ 55 fold and > 54 fold
- IC50 (recombinant human MAO-B [2]; [8]): 0.71 ± 0.04 µM
- inhibition of MAO-B after pre-incubation (recombinant human MAO-B [6]; 0.25 μM virodhamine, pre-incubation 0-15 min): 55-70%
- time dependence of MAO-B inhibition (recombinant human MAO-B [6]; pre-incubation 0-15 min, virodhamine 2.5 μM, deprenyl 0.100 μM): time-dependent
- inhibition of the enzyme activity at the concentration chosen (recombinant human MAO-B [6]; virodhamine 2.5 μM): > 60%

Compound: CCCCC/C=C\C/C=C\C/C=C\C/C=C\CCCC(=O)O [arachidonic acid]
- critical micellar concentration (CMC) ([1]; ref 46): 73 µM
- critical micellar concentration (CMC) ([1]; ref 47): ~ 30 μM

Compound: CCCCC/C=C\C/C=C\C/C=C\C/C=C\CCCCO [arachidonoyl alcohol]
- critical micellar concentration (CMC) ([1]; ref 46): 30 µM

Compound: R-(−)-deprenyl hydrochloride
- inhibition of MAO activity in NS-1 cells [7]: > 90%
